In brackets after ≈: the same amount, converted by molar mass. Activity calls are given as the source filed them. The rule behind the calls is not given here.
What was measured:
[1] = test system: Colletotrichum graminicola; test: Fungicidal activity against tebuconazole-adapted wild type Colletotrichum graminicola CgM2 assessed as inhibition of radial growth rate at 23 degC in darkness; format: functional; conditions: for EC50: Colletotrichum graminicola, CgM2, read-out: ED50 (the source's name)
Method in brief: (§1)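 Radial growth on solid complete medium, 23°C, darkness. Colony diameters were read at 3 and 6 days after inoculation and compared with drug-free control plates. Azoles and picoxystrobin were dissolved in 12% (wt/vol) Cremophor EL and tested at 0–2.5 μg/ml. Caspofungin, amphotericin B and nystatin were dissolved in water and tested from 0.00025 μg/ml; caspofungin plates used sucrose (10 mg/ml) in place of glucose.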

[2] = test system: Colletotrichum graminicola; test: Fungicidal activity against tebuconazole-nonadapted wild type Colletotrichum graminicola CgM2 assessed as inhibition of radial growth rate at 23 degC in darkness; format: functional; conditions: for EC50: Colletotrichum graminicola, CgM2, read-out: ED50 (the source's name); method in brief: as §1
[3] = test system: Colletotrichum graminicola; test: Ratio of ED50 for tebuconazole-adapted wild type Colletotrichum graminicola CgM2 to ED50 for tebuconazole-nonadapted wild type Colletotrichum graminicola CgM2; format: functional
Method in brief: (§2)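 Values came from logit transformation and linear regression, with confidence intervals at α = 0.05. Ratios compare tebuconazole-adapted with nonadapted CgM2.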

[4] = test system: Colletotrichum graminicola; test: Ratio of ED90 for tebuconazole-adapted wild type Colletotrichum graminicola CgM2 to ED90 for tebuconazole-nonadapted wild type Colletotrichum graminicola CgM2; format: functional; method in brief: as §2
[5] = test system: Colletotrichum graminicola; test: Fungicidal activity against compound-adapted wild type Colletotrichum graminicola CgM2 assessed as inhibition of radial growth rate at 30 ppm at 23 degC in darkness after 7 days; format: functional, organism-based
Method in brief: (§3)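 Isolate CgM2: 1 × 10^6 conidia grown in 50 ml liquid complete medium (CM), 7 days in darkness at 23°C. Adapted lines were passed through tebuconazole at 1, 5 and 20 μg/ml, then kept on CM plates containing 5 and 8 μg/ml (4 weeks each) and finally 30 μg/ml. Radial growth on CM plates was compared with that of the nonadapted strain.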

[6] = test system: Colletotrichum graminicola; test: Fungicidal activity against compound-nonadapted wild type Colletotrichum graminicola CgM2 assessed as inhibition of radial growth rate at 30 ppm at 23 degC in darkness after 7 days; format: functional, organism-based; method in brief: as §3
[7] = test system: Colletotrichum graminicola; test: Fungicidal activity against tebuconazole-nonadapted wild type Colletotrichum graminicola CgM2 infected in excised human skin assessed as inhibition of invasive colonized hyphal growth at dermis at twofold ED90 after 4 days by Uvitex-2B staining-based fluorescence microscopy; format: functional, organism-based
Method in brief: (§4)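 Excised human skin from reduction mammoplasty, all pieces from one donor, cut to 20 mm discs. Each disc got 15–20 prick wounds and 100 μl of 10^6 conidia/ml. Discs sat in a Franz diffusion cell at 32°C over isotonic NaCl for up to 4 days. Drug was applied at ED50, ED90 or 2× ED90, three pieces per condition. Biopsies were cryosectioned and Uvitex 2B-stained; hyphal area per section was measured by fluorescence.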

[8] = test system: Colletotrichum graminicola; test: Fungicidal activity against tebuconazole-adapted wild type Colletotrichum graminicola CgM2 infected in excised human skin assessed as inhibition of invasive colonized hyphal growth at epidermis at ED90 after 4 days by Uvitex-2B staining-based fluorescence microscopy; format: functional, organism-based; method in brief: as §4
[9] = test system: Colletotrichum graminicola; test: Fungicidal activity against tebuconazole-nonadapted wild type Colletotrichum graminicola CgM2 infected in excised human skin assessed as inhibition of invasive colonized hyphal growth at dermis at ED90 after 4 days by Uvitex-2B staining-based fluorescence microscopy; format: functional, organism-based; method in brief: as §4
[10] = test system: Colletotrichum graminicola; test: Fungicidal activity against tebuconazole-adapted wild type Colletotrichum graminicola CgM2 infected in excised human skin assessed as inhibition of invasive colonized hyphal growth at dermis at twofold ED90 after 4 days by Uvitex-2B staining-based fluorescence microscopy; format: functional, organism-based; method in brief: as §4
[11] = test system: Colletotrichum graminicola; test: Fungicidal activity against tebuconazole-adapted wild type Colletotrichum graminicola CgM2 infected in excised human skin assessed as inhibition of invasive colonized hyphal growth at hypodermis at ED90 after 4 days by Uvitex-2B staining-based fluorescence microscopy; format: functional, organism-based; method in brief: as §4
[12] = test system: Colletotrichum graminicola; test: Fungicidal activity against tebuconazole-nonadapted wild type Colletotrichum graminicola CgM2 infected in excised human skin assessed as inhibition of invasive colonized hyphal growth at epidermis at ED90 after 4 days by Uvitex-2B staining-based fluorescence microscopy; format: functional, organism-based; method in brief: as §4
[13] = test system: Colletotrichum graminicola; test: Fungicidal activity against tebuconazole-adapted wild type Colletotrichum graminicola CgM2 infected in excised human skin assessed as inhibition of invasive colonized hyphal growth at hypodermis at twofold ED90 after 4 days by Uvitex-2B staining-based fluorescence microscopy; format: functional, organism-based; method in brief: as §4
[14] = test system: Colletotrichum graminicola; test: Fungicidal activity against tebuconazole-adapted wild type Colletotrichum graminicola CgM2 infected in excised human skin assessed as inhibition of invasive colonized hyphal growth at hypodermis at ED50 after 4 days by Uvitex-2B staining-based fluorescence microscopy; format: functional, organism-based; method in brief: as §4
[15] = test system: Colletotrichum graminicola; test: Fungicidal activity against tebuconazole-nonadapted wild type Colletotrichum graminicola CgM2 infected in excised human skin assessed as inhibition of invasive colonized hyphal growth at epidermis at twofold ED90 after 4 days by Uvitex-2B staining-based fluorescence microscopy; format: functional, organism-based; method in brief: as §4
[16] = test system: Colletotrichum graminicola; test: Fungicidal activity against tebuconazole-adapted wild type Colletotrichum graminicola CgM2 infected in excised human skin assessed as inhibition of invasive colonized hyphal growth at dermis at ED50 after 4 days by Uvitex-2B staining-based fluorescence microscopy; format: functional, organism-based; method in brief: as §4
[17] = test system: Colletotrichum graminicola; test: Fungicidal activity against tebuconazole-nonadapted wild type Colletotrichum graminicola CgM2 infected in excised human skin assessed as inhibition of invasive colonized hyphal growth at hypodermis at ED50 after 4 days by Uvitex-2B staining-based fluorescence microscopy; format: functional, organism-based; method in brief: as §4
[18] = test system: Colletotrichum graminicola; test: Fungicidal activity against tebuconazole-adapted wild type Colletotrichum graminicola CgM2 infected in excised human skin assessed as inhibition of invasive colonized hyphal growth at dermis at ED90 after 4 days by Uvitex-2B staining-based fluorescence microscopy; format: functional, organism-based; method in brief: as §4
[19] = test system: Colletotrichum graminicola; test: Fungicidal activity against tebuconazole-adapted wild type Colletotrichum graminicola CgM2 infected in excised human skin assessed as inhibition of invasive colonized hyphal growth at epidermis at ED50 after 4 days by Uvitex-2B staining-based fluorescence microscopy; format: functional, organism-based; method in brief: as §4
[20] = test system: Colletotrichum graminicola; test: Fungicidal activity against tebuconazole-nonadapted wild type Colletotrichum graminicola CgM2 infected in excised human skin assessed as inhibition of invasive colonized hyphal growth at dermis at ED50 after 4 days by Uvitex-2B staining-based fluorescence microscopy; format: functional, organism-based; method in brief: as §4
[21] = test system: Colletotrichum graminicola; test: Fungicidal activity against tebuconazole-adapted wild type Colletotrichum graminicola CgM2 infected in excised human skin assessed as inhibition of invasive colonized hyphal growth at epidermis at twofold ED90 after 4 days by Uvitex-2B staining-based fluorescence microscopy; format: functional, organism-based; method in brief: as §4
[22] = test system: Colletotrichum graminicola; test: Fungicidal activity against tebuconazole-nonadapted wild type Colletotrichum graminicola CgM2 infected in excised human skin assessed as inhibition of invasive colonized hyphal growth at hypodermis at twofold ED90 after 4 days by Uvitex-2B staining-based fluorescence microscopy; format: functional, organism-based; method in brief: as §4
[23] = test system: Colletotrichum graminicola; test: Fungicidal activity against tebuconazole-nonadapted wild type Colletotrichum graminicola CgM2 infected in excised human skin assessed as inhibition of invasive colonized hyphal growth at epidermis at ED50 after 4 days by Uvitex-2B staining-based fluorescence microscopy; format: functional, organism-based; method in brief: as §4
[24] = test system: Colletotrichum graminicola; test: Fungicidal activity against tebuconazole-nonadapted wild type Colletotrichum graminicola CgM2 infected in excised human skin assessed as inhibition of invasive colonized hyphal growth at hypodermis at ED90 after 4 days by Uvitex-2B staining-based fluorescence microscopy; format: functional, organism-based; method in brief: as §4

Row | Molecule | ED90 [1] | ED90 [2] | EC50 [1] | EC50 [2] | also measured
1 | NYSTATIN | 0.896 µg/mL | 2.41 µg/mL |  |  | ED50 [1]: 0.023 µg/mL; ED50 [2]: 0.03 µg/mL
2 | Clc1ccccc1C(c1ccccc1)(c1ccccc1)n1ccnc1 [CLOTRIMAZOLE] | 6.485 µg/mL (≈ 18.8 µM) | 2.44 µg/mL (≈ 7.08 µM) | 0.145 µg/mL (≈ 0.42 µM) | 0.128 µg/mL (≈ 0.371 µM) | 
3 | CCC(C)n1ncn(-c2ccc(N3CCN(c4ccc(OCC5COC(Cn6cncn6)(c6ccc(Cl)cc6Cl)O5)cc4)CC3)cc2)c1=O (stereo unspecified) [ITRACONAZOLE] | 8.848 µg/mL (≈ 12.5 µM) | 1.351 µg/mL (≈ 1.91 µM) | 0.014 µg/mL (≈ 0.0198 µM) | 0.007 µg/mL (≈ 0.00992 µM) | 
4 | C[C@@H](c1ncncc1F)[C@](O)(Cn1cncn1)c1ccc(F)cc1F [VORICONAZOLE] | 1.328 µg/mL (≈ 3.8 µM) | 0.228 µg/mL (≈ 0.653 µM) | 0.045 µg/mL (≈ 0.129 µM) | 0.018 µg/mL (≈ 0.0515 µM) | 
5 | Cc1cc(C2CCCCC2)n(O)c(=O)c1.NCCO [CICLOPIROX OLAMINE] | 54.616 µg/mL | 64.842 µg/mL | 3.67 µg/mL | 9.83 µg/mL | 
6 | CC(=O)N1CCN(c2ccc(OCC3COC(Cn4ccnc4)(c4ccc(Cl)cc4Cl)O3)cc2)CC1 (stereo unspecified) [KETOCONAZOLE] | 12.419 µg/mL (≈ 23.4 µM) | 1.492 µg/mL (≈ 2.81 µM) | 0.552 µg/mL (≈ 1.04 µM) | 0.115 µg/mL (≈ 0.216 µM) | 
7 | CCCN(CCOc1c(Cl)cc(Cl)cc1Cl)C(=O)n1ccnc1 [PROCHLORAZ] | 0.72 µg/mL (≈ 1.91 µM) | 0.087 µg/mL (≈ 0.231 µM) | 0.011 µg/mL (≈ 0.0292 µM) | 0.004 µg/mL (≈ 0.0106 µM) | fold change (FC) [3]: 2.75; fold change (FC) [4]: 8
8 | C[C@@H]1[C@H](O)[C@@H](C)/C=C/C=C/C=C/C=C/C=C/C=C/C=C/[C@H](O[C@@H]2O[C@H](C)[C@@H](O)[C@H](N)[C@@H]2O)C[C@@H]2O[C@](O)(C[C@@H](O)C[C@@H](O)[C@H](O)CC[C@@H](O)C[C@@H](O)CC(=O)O[C@H]1C)C[C@H](O)[C@H]2C(=O)O [AMPHOTERICIN B] | 0.873 µg/mL (≈ 0.945 µM) | 2.147 µg/mL (≈ 2.32 µM) | 0.007 µg/mL (≈ 0.00758 µM) | 0.03 µg/mL (≈ 0.0325 µM) | 
9 | CO/C=C(/C(=O)OC)c1ccccc1COc1cccc(C(F)(F)F)n1 [PICOXYSTROBIN] | 1.041 µg/mL (≈ 2.83 µM) | 0.148 µg/mL (≈ 0.403 µM) | 0.026 µg/mL (≈ 0.0708 µM) | 0.006 µg/mL (≈ 0.0163 µM) | fold change (FC) [3]: 4; fold change (FC) [4]: 7
10 | COC1=CC(=O)C[C@@H](C)[C@]12Oc1c(Cl)c(OC)cc(OC)c1C2=O [GRISEOFULVIN] | 5.839 µg/mL (≈ 16.6 µM) | 5.503 µg/mL (≈ 15.6 µM) | 0.051 µg/mL (≈ 0.145 µM) | 0.607 µg/mL (≈ 1.72 µM) | 
11 | CCC(C)(C)c1ccc(CC(C)CN2C[C@@H](C)O[C@@H](C)C2)cc1 (stereo partly specified) [AMOROLFINE] | 0.36 µg/mL (≈ 1.13 µM) | 0.347 µg/mL (≈ 1.09 µM) | 0.023 µg/mL (≈ 0.0724 µM) | 0.03 µg/mL (≈ 0.0945 µM) | 
12 | Clc1ccc(COC(Cn2ccnc2)c2ccc(Cl)cc2Cl)c(Cl)c1 (stereo unspecified) [MICONAZOLE] | 4.386 µg/mL (≈ 10.5 µM) | 1.327 µg/mL (≈ 3.19 µM) | 0.048 µg/mL (≈ 0.115 µM) | 0.028 µg/mL (≈ 0.0673 µM) | 
13 | CC(C)(C)C(O)(CCc1ccc(Cl)cc1)Cn1cncn1 (stereo unspecified) [TEBUCONAZOLE] | 13.534 µg/mL (≈ 44 µM) | 0.504 µg/mL (≈ 1.64 µM) | 0.423 µg/mL (≈ 1.37 µM) | 0.059 µg/mL (≈ 0.192 µM) | Activity [5]: inactive; fold change (FC) [3]: 7; Activity [6]: Active; fold change (FC) [4]: 27
14 | Cc1cccc(N(C)C(=S)Oc2ccc3ccccc3c2)c1 [TOLNAFTATE] | 98.71 µg/mL (≈ 321 µM) | 104.107 µg/mL (≈ 339 µM) | 0.537 µg/mL (≈ 1.75 µM) | 0.582 µg/mL (≈ 1.89 µM) | 
15 | c1ccc(-c2ccc(C(c3ccccc3)n3ccnc3)cc2)cc1 (stereo unspecified) [BIFONAZOLE] | 4.892 µg/mL (≈ 15.8 µM) | 1.958 µg/mL (≈ 6.31 µM) | 0.33 µg/mL (≈ 1.06 µM) | 0.148 µg/mL (≈ 0.477 µM) | Activity [7]: Active; Activity [8]: inactive; Activity [9]: Active; Activity [10]: inactive; Activity [11]: inactive; Activity [12]: Active; Activity [13]: inactive; Activity [14]: inactive; Activity [15]: Active; Activity [16]: inactive; Activity [17]: Active; Activity [18]: inactive; Activity [19]: inactive; Activity [20]: Active; Activity [21]: inactive; Activity [22]: Active; Activity [23]: Active; Activity [24]: Active
